ChEMBL document CHEMBL1165950, “Design and synthesis of new potent anticancer pyrazoles with high FLT3 kinase inhibitory selectivity” (Bioorg Med Chem, 2010)

Assays:
Format in all cases: functional
HOP-62 [1] = assay: Cytotoxicity against human HOP62 cells assessed as cell growth at 10 uM after 48 hrs by sulforhodamine B assay; details: HOP-62, 48 h, read-out: Activity
NCI-H322M = assay: Cytotoxicity against human NCI-H322M cells assessed as cell growth at 10 uM after 48 hrs by sulforhodamine B assay; details: read-out: Activity
HCT-116 = assay: Cytotoxicity against human HCT116 cells assessed as cell growth at 0.01 uM after 48 hrs by sulforhodamine B assay; details: HCT-116, 48 h, read-out: Activity
COLO 205 = assay: Cytotoxicity against human COLO205 cells assessed as cell growth at 0.01 uM after 48 hrs by sulforhodamine B assay; details: COLO 205, 48 h, read-out: Activity
How it was run: (§1)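 NCI-60 five-dose screen. Cells were grown in RPMI 1640 with 5% FBS and 2 mM L-glutamine, plated at 5000–40,000 cells/well and preincubated for 24 h. Time-zero plates were TCA-fixed. DMSO-solubilized drug was added at five concentrations (10-fold or ½-log serial dilutions) for 48 h at 37 °C, 5% CO2. Cells were TCA-fixed, stained with 0.4% SRB and read at 515 nm. Percent growth used time-zero, control and test absorbances.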

NCI/ADR-RES [2] = assay: Cytotoxicity against human NCI/ADR-RES cells assessed as cell growth at 100 nM after 48 hrs by sulforhodamine B assay; details: read-out: Activity
KM12 = assay: Cytotoxicity against human KM12 cells assessed as cell growth at 10 uM after 48 hrs by sulforhodamine B assay; details: KM12, 48 h, read-out: Activity
IGROV-1 = assay: Cytotoxicity against human IGROV1 cells assessed as cell growth at 0.01 uM after 48 hrs by sulforhodamine B assay; details: IGROV-1, 48 h, read-out: Activity
LOX IMVI = assay: Cytotoxicity against human LOXIMVI cells assessed as cell growth at 10 uM after 48 hrs by sulforhodamine B assay; details: read-out: Activity
MCF7 = assay: Cytotoxicity against human MCF7 cells assessed as cell growth at 0.01 uM after 48 hrs by sulforhodamine B assay; details: MCF7, 48 h, read-out: Activity
SNB-19 = assay: Cytotoxicity against human SNB19 cells assessed as cell growth at 10 uM; details: read-out: Activity
How it was run: (§2)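 NCI-60 screen: cells grown in RPMI 1640 with 5% FBS and 2 mM L-glutamine, plated at 5000–40,000 cells/well according to doubling time, and preincubated 24 h at 37 °C, 5% CO2. The single 10 µM dose (DMSO stock) was added, then incubated 48 h. Cells were TCA-fixed and stained with 0.4% SRB, read at 515 nm, and growth % calculated against time-zero and control plates.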

HT-29 [3] = assay: Growth inhibition of human HT-29 cells after 48 hrs by sulforhodamine B assay; details: HT-29, 48 h; for CC50: read-out: LC50 (the source's name)
How it was run: (§3)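 NCI 60-cell screen, five-dose mode. Cells grown in RPMI 1640 with 5% FBS and 2 mM L-glutamine and plated at 5000-40,000 cells/well according to doubling time. After 24 h preincubation, a Tz plate was TCA-fixed. Five concentrations (10-fold or 1/2 log dilutions) were applied for 48 h at 37 °C. SRB staining read at 515 nm. IC50 taken from [(Ti-Tz)/(C-Tz)]×100 = 50.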

BT-549 = assay: Cytotoxicity against human BT549 cells assessed as cell growth at 100 nM after 48 hrs by sulforhodamine B assay; details: BT-549, 48 h, read-out: Activity; how it was run: as §1
NCI-H23 = assay: Cytotoxicity against human NCI-H23 cells assessed as cell growth at 100 nM after 48 hrs by sulforhodamine B assay; details: NCI-H23, 48 h, read-out: Activity
NCI/ADR-RES [4] = assay: Cytotoxicity against human NCI/ADR-RES cells assessed as cell growth at 1 uM after 48 hrs by sulforhodamine B assay; details: read-out: Activity
SK-MEL-2 = assay: Cytotoxicity against human SK-MEL-2 cells assessed as cell growth at 0.001 uM after 48 hrs by sulforhodamine B assay; details: SK-MEL-2, 48 h, read-out: Activity
NCI-H522 = assay: Cytotoxicity against human NCI-H522 cells assessed as cell growth at 10 uM after 48 hrs by sulforhodamine B assay; details: NCI-H522, 48 h, read-out: Activity
T47D = assay: Cytotoxicity against human T47D cells assessed as cell growth at 10 uM after 48 hrs by sulforhodamine B assay; details: read-out: Activity
SF-539 [5] = assay: Cytotoxicity against human SF539 cells assessed as cell growth at 1 uM after 48 hrs by sulforhodamine B assay; details: SF-539, 48 h, read-out: Activity
NCI-H460 = assay: Growth inhibition of human NCI-H460 cells after 48 hrs by sulforhodamine B assay; details: NCI-H460, 48 h; for CC50: read-out: LC50 (the source's name); how it was run: as §3
[6] = Cytotoxicity against human Hs 578T cells assessed as cell growth at 100 nM after 48 hrs by sulforhodamine B assay; details: read-out: Activity
HOP-62 [7] = assay: Cytotoxicity against human HOP62 cells assessed as cell growth at 0.001 uM after 48 hrs by sulforhodamine B assay; details: HOP-62, 48 h, read-out: Activity
HT-29 [8] = assay: Cytotoxicity against human HT-29 cells assessed as cell growth at 10 uM after 48 hrs by sulforhodamine B assay; details: HT-29, 48 h, read-out: Activity
A549 = assay: Cytotoxicity against human A549 cells assessed as cell growth at 100 nM after 48 hrs by sulforhodamine B assay; details: A549, 48 h, read-out: Activity; how it was run: as §1
SN12C = assay: Cytotoxicity against human SN12C cells assessed as cell growth at 10 uM after 48 hrs by sulforhodamine B assay; details: read-out: Activity
UACC-62 = assay: Cytotoxicity against human UACC62 cells assessed as cell growth at 0.001 uM after 48 hrs by sulforhodamine B assay; details: UACC-62, 48 h, read-out: Activity
A498 = assay: Cytotoxicity against human A498 cells assessed as cell growth at 1 uM after 48 hrs by sulforhodamine B assay; details: A498, 48 h, read-out: Activity; how it was run: as §1
HCC 2998 = assay: Cytotoxicity against human HCC2998 cells assessed as cell growth at 0.001 uM after 48 hrs by sulforhodamine B assay; details: HCC 2998, 48 h, read-out: Activity
OVCAR-3 = assay: Growth inhibition of human OVCAR-3 cells after 48 hrs by sulforhodamine B assay; details: OVCAR-3, 48 h; how it was run: as §3
SF-295 = assay: Cytotoxicity against human SF295 cells assessed as cell growth at 10 uM; details: read-out: Activity; how it was run: as §2
MDA-MB-468 = assay: Cytotoxicity against human MDA-MB-468 cells assessed as cell growth at 0.01 uM after 48 hrs by sulforhodamine B assay; details: MDA-MB-468, 48 h, read-out: Activity
CAKI-1 = assay: Cytotoxicity against human Caki1 cells assessed as cell growth at 0.001 uM after 48 hrs by sulforhodamine B assay; details: CAKI-1, 48 h, read-out: Activity
SF-539 [9] = assay: Cytotoxicity against human SF539 cells assessed as cell growth at 0.01 uM after 48 hrs by sulforhodamine B assay; details: SF-539, 48 h, read-out: Activity

Row | SMILES | growth at 10 µM (HOP-62 [1]) | growth at 10 µM (NCI-H322M) | growth at 0.01 µM (HCT-116) | growth at 0.01 µM (COLO 205) | growth at 0.1 µM (NCI/ADR-RES [2]) | growth at 10 µM (KM12) | growth at 0.01 µM (IGROV-1) | growth at 10 µM (LOX IMVI) | growth at 0.01 µM (MCF7) | growth at 10 µM (SNB-19) | GI50 (HT-29 [3]) | TGI (HT-29 [3]) | CC50 (HT-29 [3]) | growth at 0.1 µM (BT-549) | growth at 0.1 µM (NCI-H23) | growth at 1 µM (NCI/ADR-RES [4]) | growth at 0.001 µM (SK-MEL-2) | growth at 10 µM (NCI-H522) | growth at 10 µM (T47D) | growth at 1 µM (SF-539 [5]) | other results
1 | COc1cc(C)cc(-c2nn(CC#N)cc2-c2ccnc(-c3ccc(N(C)C)cc3)c2)c1 | -13% | 27% | 97% | 116% | -22% | -70% | 101% | -23% | 38% | 15.9% | 0.481 µM | 2.88 µM | 37.2 µM | 66% | 31% | -5% | 117% | -64% | -32% | -35% | CC50 (NCI-H460): 94.7 µM; growth at 0.1 µM [6]: -19%; growth at 0.001 µM (HOP-62 [7]): 108%; growth at 10 µM (HT-29 [8]): -66%; growth at 0.1 µM (A549): 36%; growth at 10 µM (SN12C): -8%; growth at 0.001 µM (UACC-62): 91%; growth at 1 µM (A498): -26%; growth at 0.001 µM (HCC 2998): 106%; GI50 (OVCAR-3): 0.204 µM; TGI (OVCAR-3): 0.448 µM; growth at 10 µM (SF-295): -8.52%; growth at 0.01 µM (MDA-MB-468): 74%; growth at 0.001 µM (CAKI-1): 102%; growth at 0.01 µM (SF-539 [9]): 107%
2 | COc1cc(C)cc(-c2nn(CC#N)cc2-c2ccc(-c3cccc(C(C)=O)c3)nc2)c1 | -12% | -10% | 93% | 100% | 59% | -25% | 92% | 6% | 97% | 27.8% | 3.28 µM | 18.7 µM | > 100 µM | 85% | 88% | -16% | 89% | -40% | -29% | -39% | GI50 (NCI-H460): 2.04 µM; TGI (NCI-H460): 5.72 µM; CC50 (NCI-H460): 26.6 µM; growth at 0.1 µM [6]: 61%; growth at 0.001 µM (HOP-62 [7]): 84%; growth at 10 µM (HT-29 [8]): -11%; growth at 0.1 µM (A549): 91%; growth at 10 µM (SN12C): 18%; growth at 0.001 µM (UACC-62): 94%; growth at 1 µM (A498): -21%; growth at 0.001 µM (HCC 2998): 87%; GI50 (OVCAR-3): 1.34 µM; TGI (OVCAR-3): 3.3 µM; CC50 (OVCAR-3; read-out: LC50 (the source's name)): 8.13 µM; growth at 10 µM (SF-295): 16.9%; growth at 0.01 µM (MDA-MB-468): 82%; growth at 0.001 µM (CAKI-1): 101%; growth at 0.01 µM (SF-539 [9]): 89%
